# High-throughput results deposited in PubChem BioAssay by The Scripps Research Institute Molecular Screening Center.
# Most compounds without a hit are left out; they make up all but 2.3% or so of the library.
# PME-1 primary: PME-1 inhibitors via competitive probe labeling, primary screen, biochemical, fluorescence polarization, FP-Rh probe, HTS; actives 0.53% (n = 320,000); inhibition, % at 5.9 µM; Protein phosphatase methylesterase 1 (Homo sapiens), Q9Y570; recombinant PME-1;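 active = inhibition above the campaign mean of all compounds plus 3 SD, cut at about 26% in these data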;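 also: competitive labeling of PME-1 active site by serine hydrolase directed probe; 0% = PME-1 with DMSO and 100% = wells lacking PME-1 enzyme; inhibitors block probe labeling so polarization falls and inhibition rises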
# Target sequence (Q9Y570 whole entry, looked up): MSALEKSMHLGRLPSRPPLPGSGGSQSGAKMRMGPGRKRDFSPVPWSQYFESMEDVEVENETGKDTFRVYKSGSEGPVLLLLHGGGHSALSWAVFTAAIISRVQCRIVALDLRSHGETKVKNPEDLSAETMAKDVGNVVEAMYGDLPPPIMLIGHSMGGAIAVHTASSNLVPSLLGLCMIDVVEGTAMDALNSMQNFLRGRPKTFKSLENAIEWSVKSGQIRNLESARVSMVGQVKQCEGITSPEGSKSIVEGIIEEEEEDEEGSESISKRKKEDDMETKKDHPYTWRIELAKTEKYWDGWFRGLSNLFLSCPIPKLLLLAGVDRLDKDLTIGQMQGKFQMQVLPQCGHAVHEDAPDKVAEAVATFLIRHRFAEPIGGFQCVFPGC
# PAD4 inh: human PAD4 inhibitors, primary screen, biochemical, fluorescence polarization, 1536-well format; recombinant PAD4, RCA probe fluorescence polarization; Protein-arginine deiminase type-4 (Homo sapiens), Q9UM07; inhibition, % at 6.36 µM; actives 0.41% (n = 330,000);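 active = percent inhibition above a cutoff equal to the mean of all tested compounds plus 3 SD, cut at about 15% in these data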;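 also: 0% = PAD4 with RCA probe and DMSO and 100% = probe without PAD4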
# PRMT1 FP inh: PRMT1 methyltransferase inhibitors, primary screen, biochemical, fluorescence polarization; inhibition, % at 2.79 µM; recombinant PRMT1, activity-based probe fluorescence polarization; actives 1.3% (n = 370,000); AID 652257, 2013;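 active = inhibition above about 21% made by adding two undisclosed values, limit read from the data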
# Fam108B counter: mouse Fam108B serine hydrolase inhibitors, primary screen, counter-screen for RBBP9 inhibitor project, biochemical, fluorescence polarization. recombinant Fam108B, FP-Rh probe fluorescence polarization. inhibition, % at 9.51 µM. actives 0.33% (n = 300,000). AID 1947, 2009;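 active = inhibition above the screen mean inhibition plus 3 SD, computed separately per campaign, cut at about 18% in these data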;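 also: inhibitors lower polarization as less probe binds the enzyme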
# GSTO1 counter: inhibitors of recombinant GSTO1, primary screen, counter-screen for RBBP9 inhibitor project, biochemical, fluorescence polarization | activity-based probe fluorescence polarization | inhibition, % at 5.96 µM | actives 1.1% (n = 300,000) | AID 1974, 2009;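 active = inhibition above the campaign mean inhibition plus 3 SD, cut at about 35% in these data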;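 also: 0% = GSTO1-1 with DMSO and 100% = wells lacking GSTO1-1 enzyme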
# Target sequence (P78417 whole entry, looked up): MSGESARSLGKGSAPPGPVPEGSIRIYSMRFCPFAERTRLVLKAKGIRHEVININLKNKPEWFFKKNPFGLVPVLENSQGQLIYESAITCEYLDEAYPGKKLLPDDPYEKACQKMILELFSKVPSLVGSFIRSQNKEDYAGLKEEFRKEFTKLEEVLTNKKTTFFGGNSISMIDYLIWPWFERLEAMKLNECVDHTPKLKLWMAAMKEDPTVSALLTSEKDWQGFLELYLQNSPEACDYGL
# RBBP9 inh: human RBBP9 inhibitors, primary screen, biochemical, fluorescence polarization, FP-Rh probe, HTS; inhibition, % at 7.94 µM; actives 0.2% (n = 220,000); recombinant RBBP9; AID 1515, 2009; Serine hydrolase RBBP9 (Homo sapiens), O75884;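 active = inhibition above the campaign mean of all tested compounds plus 3 SD, cut at about 14% in these data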;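 also: plate controls were DMSO wells with RBBP9 for no effect and wells lacking RBBP9 protein for full effect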
#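 Test system – recombinant human RBBP9 · Input – RBBP9 2.5 µM in dispensing solution, pre-mixing · Medium – Tris buffer pH 8.0, NaCl, Pluronic · Schedule – preincubation 30 min plus labeling 45 min at 25 °C · Measured by – fluorescence polarization · Measure – % inhibition · Controls – DMSO and no-protein wells · Replicates – one well per compound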
# Starred values were filed as active, the others as inactive; . = not tested or not shown.
SMILES,PME-1 primary,PAD4 inh,PRMT1 FP inh,Fam108B counter,GSTO1 counter,RBBP9 inh
Fc1ccc(Nc2nnc(C(F)(F)F)s2)cc1Cl,4.2,-1.3,3.9,-5.4,-1.7,-4.3
Cc1c(C#N)c(NC(=O)CCl)n(Cc2cccs2)c1C,3.1,4.0,8.3,1.2,86.7*,-9.2
Cc1ccc(-c2c(C(=O)O)c(C(=O)O)c3n2CSC3)cc1,0.3,4.5,23.7*,-5.0,-1.6,.
O=C(c1ccc(Cl)c(S(=O)(=O)N2CCCC2)c1)N1CCOCC1,-0.8,-4.8,-4.4,-0.1,4.2,.
Cc1ccc(S(=O)(=O)Nc2c(Cl)c(Cl)c(O)c3ccccc23)cc1,2.4,-17.3,.,6.0,76.5*,.
COc1ccccc1NC(=S)c1ccccc1,2.2,1.2,22.7*,-1.5,4.0,-6.3
COc1cc(N/N=C(\C)c2ccc(O)c(C)c2)nc(-c2ccccc2)n1,30.2*,-4.8,-4.4,4.0,-1.8,-2.8
CCOc1ccc(N2C(=O)CC(NNc3nc4ccccc4s3)C2=O)cc1 (centres undefined),2.9,-3.5,2.9,-0.9,18.8,-11.1
Cc1ccc(N2C(=O)c3ccccc3C2C(=O)c2ccc(O)cc2O)cc1 (centres undefined),-1.2,2.9,24.1*,3.0,-0.6,5.6
COc1ccc(O)c(/C=C2/SC(=S)N(Cc3ccccc3)C2=O)c1,-3.0,1.1,22.5*,9.9,3.5,.
CC(C)Cc1ccc(S(=O)(=O)Nc2ccccn2)cc1,1.1,2.4,5.7,2.4,16.4,-7.9
COc1ccc2c(c1)nc(NCCO)n2C,-6.2,-4.3,-2.6,0.2,3.2,-5.1
O=C1CC(NCc2ccc(F)cc2)C(=O)N1c1ccccc1 (centres undefined),-1.8,2.6,21.7*,2.1,7.5,-8.2
CCOC(=O)C1=C(C)n2c(s/c(=C3\C(=O)Nc4ccccc43)c2=O)=NC1c1ccc(OC)cc1 (centres undefined),3.7,-5.6,24.0*,3.4,-3.1,-7.2
O=C(CCNC(=O)c1ccccc1Cl)Nc1nc(-c2ccccc2Cl)cs1,-5.7,-5.8,0.1,-3.2,-4.9,-1.7
CCN1/C(=C\C=C(C(C)=O)C(C)=O)Sc2ccccc21,-8.8,-2.9,-47.3,-1.9,0.7,-11.2
CC(C)C(=O)Nc1cccc(C(=O)Nc2nnc(C(C)C)s2)c1,3.6,4.0,0.9,5.4,8.6,8.5
COC(=O)c1cc(OC)c(OC)cc1NC(=O)c1oc2ccccc2c1C,.,.,.,.,.,-3.8
COc1ccc(C(=O)NC2CCSC2=O)cc1 (centres undefined),5.4,3.8,1.2,1.4,-3.0,-6.7
CCn1c2ccc(F)cc2c2nnc(NN)nc21,1.0,-7.5,-3.0,5.9,-4.5,-3.4
O=C(COC(=O)c1ccccc1O)NCCc1c[nH]c2ccccc12,.,-6.3,0.1,.,.,.
Nc1nc(SCc2ccccc2)ns1,-0.6,3.5,23.0*,1.3,2.2,2.1
CCc1nnc(NC(=O)c2sc3nc4cc(C)ccc4cc3c2N)s1,32.0*,-6.0,-0.8,8.8,-4.9,2.5
Cn1cnc([N+](=O)[O-])c1Sc1nnc(-c2ccccc2)c(-c2ccccc2)n1,.,.,24.0*,.,.,.
O=C(NCc1ccccc1)c1nc(S(=O)(=O)Cc2ccccc2)ncc1Cl,0.7,1.3,22.9*,-0.5,-1.9,.
SMILES,PME-1 primary,PAD4 inh,PRMT1 FP inh,Fam108B counter,GSTO1 counter,RBBP9 inh
CC(=O)c1cccc(NC(=S)NC2CC2)c1,-6.3,3.3,-1.6,0.6,2.6,-9.1
C#CCSC1=C(C#N)C(c2cccs2)C(C(=O)OCC)=C(C)N1 (centres undefined),1.3,-6.5,9.8,-0.1,5.2,-3.4
COc1ccc(N2C(=O)C3CC(C)=C(C)CC3C2=O)c(OC)c1 (centres undefined),0.0,-0.8,3.1,1.2,-2.4,1.1
O=C(/C=C/c1ccco1)Nc1ccccc1C(=O)O,-3.5,-5.0,17.3,0.3,-1.3,-7.8
C/C(=N\NC(=O)Cc1cc(=O)[nH][nH]1)c1cccc([N+](=O)[O-])c1,2.3,-5.3,-2.8,1.1,45.2*,-4.2
C/C(=N\N=C(/N)SC1CC(=O)N(c2ccc(Cl)cc2)C1=O)c1cccs1 (centres undefined),2.4,-2.4,0.8,1.5,36.3*,-7.9
Cc1ccc(NC(=O)Cc2ccc([N+](=O)[O-])cc2)c(Br)c1,-2.2,-6.4,1.4,2.1,4.2,-9.2
CCc1nnc(NC(=O)CSc2ccc(-c3ccco3)nn2)s1,2.1,1.3,0.5,4.7,36.0*,1.2
COc1ccc(-c2cn(-c3ccccc3)c(=S)[nH]2)cc1OC,0.6,-2.6,23.2*,4.1,-2.2,.
Cn1c(NNC(=O)c2ccccc2F)cc(=O)n(C)c1=O,-6.7,-0.3,6.6,-3.3,1.8,-2.2
Cc1nnc(NC(=O)CSc2ccc(-c3ccco3)nn2)s1,1.7,-2.3,14.7,2.5,54.2*,-6.6
CS(=O)(=O)c1sc2nc(-c3cccs3)cc(-c3ccccc3)c2c1N,-8.5,-18.9,64.6*,5.0,-15.7,-9.4
CC(C)OC(=O)CSc1nnc(-c2cnccn2)n1Cc1ccco1,0.4,3.0,-3.6,0.8,0.2,3.8
Cc1cc(C(=O)N/N=C/c2cccc([N+](=O)[O-])c2)c(C)n1-c1ccccc1,28.9*,0.8,2.9,4.4,-4.8,7.0
O=C(COC(=O)c1ccccc1Br)Nc1cc(S(=O)(=O)N2CCOCC2)ccc1N1CCCC1,54.3*,-2.5,-1.4,4.1,3.7,3.4
O=[N+]([O-])c1cc(C(F)(F)F)cc([N+](=O)[O-])c1NN=C1CCCCC1,6.1,-0.7,17.9,7.2,37.0*,-6.9
COc1ccc(/C(C)=N/OC/C(O)=C(\C#N)c2nc3ccccc3[nH]2)c(OC)c1,-0.7,2.9,2.2,2.6,36.9*,-7.3
CCn1c(SCC(=O)Nc2sc3c(c2C(N)=O)CCC(C)C3)nnc1-c1ccco1 (centres undefined),13.0,-3.5,22.5*,0.7,12.5,-2.4
COc1ccc(C(=O)Nc2nc(-c3cccs3)cs2)cc1,-20.0,-3.8,2.9,-4.1,-2.2,-8.8
COc1cccc(OCc2cc(/C=N/Nc3ccc(C(=O)O)cc3)ccc2OC)c1,9.9,-1.3,9.8,13.8,7.7,-3.8
CC(=O)OCCNc1cc(N2CCN(C)CC2)c2noc3c2c1C(=O)c1ccccc1-3,.,.,3.1,.,.,-1.6
CS/C(=N\S(=O)(=O)c1cccs1)Nc1cccc(Cl)c1C,4.9,-1.6,0.8,-1.2,-1.0,-2.2
